Assay results as given in ChEMBL document CHEMBL1157970, “Quercetin as the active principle of Hypericum hircinum exerts a selective inhibitory activity against MAO-A: extraction, biological analysis, and computational study” (J Nat Prod, 2006).
Activity calls are given as the source filed them. The calls are words filed in the database; no cut-off is given here.

Key:
Mus musculus [1] = assay: Increase in duration of immobility in CD1 mouse at 10 mg/kg, ip by forced swimming test relative to control; type: functional, organism-based; set-up: dose 10 mg/kg
Procedure, shortened: (§1)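 Male CD1 mice, 25-28 g, n = 10 per group. Two-day protocol: 15-min pretest swim in a cylinder of 25 °C water. After 24 h, a 10-min videotaped test session 60 min after ip injection of drug suspended in 0.5% CMC, given at 0.01 mL/g. Immobility time is compared with naïve and CMC groups by two-way ANOVA and Duncan test, p < 0.05.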

Mus musculus [2] = assay: Induction of behavioral effects in CD1 mouse at 1 mg/kg, ip by forced swimming test relative to control; type: functional, organism-based; set-up: dose 1 mg/kg; procedure, shortened: as §1
Mus musculus [3] = assay: Increase in duration of immobility in CD1 mouse at 10 mg/kg, ip by forced swimming test relative to carboxy methyl cellulose; type: functional, organism-based; set-up: dose 10 mg/kg; procedure, shortened: as §1
Mus musculus [4] = assay: Effect on duration of immobility in CD1 mouse at 1 mg/kg, ip by forced swimming test relative to carboxy methyl cellulose; type: functional, organism-based; set-up: dose 1 mg/kg; procedure, shortened: as §1
Mus musculus [5] = assay: Effect on duration of immobility in CD1 mouse at 1 mg/kg, ip by forced swimming test relative to control; type: functional, organism-based; set-up: dose 1 mg/kg; procedure, shortened: as §1
Mus musculus [6] = assay: Induction of behavioral effects in CD1 mouse at 10 mg/kg, ip by forced swimming test relative to control; type: functional, organism-based; set-up: dose 10 mg/kg; procedure, shortened: as §1
Mus musculus [7] = assay: Effect on duration of immobility in CD1 mouse at 10 mg/kg, ip by forced swimming test relative to carboxy methyl cellulose; type: functional, organism-based; set-up: dose 10 mg/kg; procedure, shortened: as §1
Mus musculus [8] = assay: Increase in duration of immobility in CD1 mouse at 1 mg/kg, ip by forced swimming test relative to control; type: functional, organism-based; set-up: dose 1 mg/kg; procedure, shortened: as §1
Mus musculus [9] = assay: Increase in duration of immobility in CD1 mouse at 1 mg/kg, ip by forced swimming test relative to carboxy methyl cellulose; type: functional, organism-based; set-up: dose 1 mg/kg; procedure, shortened: as §1
Mus musculus [10] = assay: Effect on duration of immobility in CD1 mouse at 10 mg/kg, ip by forced swimming test relative to control; type: functional, organism-based; set-up: dose 10 mg/kg; procedure, shortened: as §1
[11] = target: T1, Amine oxidase [flavin-containing] B (Bos taurus, UniProt P56560); assay: Inhibition of bovine MAO-B by fluorimetric method
T1 sequence (P56560 whole entry): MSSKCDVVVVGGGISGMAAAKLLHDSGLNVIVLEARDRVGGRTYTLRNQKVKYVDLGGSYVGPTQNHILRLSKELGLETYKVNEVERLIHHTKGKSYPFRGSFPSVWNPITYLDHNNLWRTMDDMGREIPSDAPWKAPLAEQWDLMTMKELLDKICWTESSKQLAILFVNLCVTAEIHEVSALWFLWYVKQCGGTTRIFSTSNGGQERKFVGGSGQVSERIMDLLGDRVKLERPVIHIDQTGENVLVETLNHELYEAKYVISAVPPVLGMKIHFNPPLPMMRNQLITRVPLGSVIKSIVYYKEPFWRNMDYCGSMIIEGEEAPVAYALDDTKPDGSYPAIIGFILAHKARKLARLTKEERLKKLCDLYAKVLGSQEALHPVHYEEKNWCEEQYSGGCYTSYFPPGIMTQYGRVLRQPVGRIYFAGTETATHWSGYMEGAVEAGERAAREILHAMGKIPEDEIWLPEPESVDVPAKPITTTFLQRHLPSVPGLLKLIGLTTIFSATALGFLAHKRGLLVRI
Procedure, shortened: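 Bovine brain mitochondria (6 mg/mL) in 0.25 M potassium phosphate buffer pH 7.4; preincubated 30 min at 38 °C with 0.05 μM clorgyline to isolate MAO-B. Kynuramine substrate at four levels, 5 μM to 0.1 mM; inhibitor added from DMSO; 30 min at 38 °C, stopped with HClO4, centrifuged, supernatant into 0.1 N NaOH, fluorimetric read-out. Means of ≥3 experiments in duplicate.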

Mus musculus [12] = assay: Induction of behavioral effects in CD1 mouse at 10 mg/kg, ip by forced swimming test relative to carboxy methyl cellulose; type: functional, organism-based; set-up: dose 10 mg/kg; procedure, shortened: as §1
Mus musculus [13] = assay: Induction of behavioral effects in CD1 mouse at 1 mg/kg, ip by forced swimming test relative to carboxy methyl cellulose; type: functional, organism-based; set-up: dose 1 mg/kg; procedure, shortened: as §1
[14] = target: T2, Amine oxidase [flavin-containing] A (Bos taurus, UniProt P21398); assay: Inhibition of bovine MAO-A by fluorimetric method
T2 sequence (P21398 whole entry): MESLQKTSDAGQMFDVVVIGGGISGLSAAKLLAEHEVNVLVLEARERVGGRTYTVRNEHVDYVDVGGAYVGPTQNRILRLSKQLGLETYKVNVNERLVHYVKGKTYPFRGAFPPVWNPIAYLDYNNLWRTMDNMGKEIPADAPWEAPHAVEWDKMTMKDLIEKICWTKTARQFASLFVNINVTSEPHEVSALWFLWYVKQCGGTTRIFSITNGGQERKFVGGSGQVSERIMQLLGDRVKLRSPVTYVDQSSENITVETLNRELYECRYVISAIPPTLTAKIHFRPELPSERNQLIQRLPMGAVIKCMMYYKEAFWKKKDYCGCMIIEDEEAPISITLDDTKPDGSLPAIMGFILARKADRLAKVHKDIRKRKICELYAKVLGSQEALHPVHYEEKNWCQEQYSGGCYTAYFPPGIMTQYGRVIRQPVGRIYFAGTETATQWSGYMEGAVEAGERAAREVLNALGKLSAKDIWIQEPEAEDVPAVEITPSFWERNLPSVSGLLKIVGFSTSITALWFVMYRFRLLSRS
Procedure, shortened: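 Beef brain mitochondria (6 mg/mL) in K3PO4 buffer pH 7.4 with kynuramine substrate (four concentrations, 5 μM to 0.1 mM). Preincubated 30 min at 38 °C with 0.5 μM L-deprenyl to isolate MAO-A. Drug in DMSO; incubated 30 min at 38 °C, stopped with HClO4, supernatant into NaOH, read fluorimetrically. Means of three or more experiments run in duplicate.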

What does the source list for `O=c1c(O)c(-c2ccc(O)c(O)c2)oc2cc(O)cc(O)c12` [QUERCETIN]?
Activity (Mus musculus [1]): Active; Activity (Mus musculus [2]): inactive; Activity (Mus musculus [3]): Active; Activity (Mus musculus [4]): inactive; Activity (Mus musculus [5]): inactive; Activity (Mus musculus [6]): inactive; Activity (Mus musculus [7]): inactive; Activity (Mus musculus [8]): Active; Activity (Mus musculus [9]): Active; Activity (Mus musculus [10]): inactive; IC50 [11]: 20 µM; Activity (Mus musculus [12]): inactive; Activity (Mus musculus [13]): inactive; IC50 [14]: 0.01 µM
